Test results from ChEMBL document CHEMBL1139374, “Multivalent scaffolds for affinity maturation of small molecule cell surface binders and their application to prostate tumor targeting” (J Med Chem, 2009).
Activity calls are given as the source filed them. The rule behind the calls is not given here.

Tests used:
[1] = biological target: T1, Glutamate carboxypeptidase 2 (Homo sapiens, UniProt Q04609); assay: Binding affinity to PSMA in human LNCaP cells assessed as cell surface binding in phosphate-buffered saline buffer; assay type: cell-based
Method in brief: (§1)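 Live-cell homologous competition; cells grown in RPMI 1640 with 10% FBS at 37°C and 5% CO2. Cells washed twice in ice-cold TBS pH 7.4, then held 20 min at 4°C with 0.02 MBq 99mTc-labeled tracer, with or without test compound, in TBS, PBS or 100% calf serum. Washed three times in TBS, gamma-counted, affinity taken from curve fit; mean ± S.D.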

[2] = biological target: T1, Glutamate carboxypeptidase 2; assay: Binding affinity to PSMA in human LNCaP cells assessed as cell surface binding in presence of 100% calf serum; assay type: cell-based; method in brief: as §1
[3] = biological target: T1, Glutamate carboxypeptidase 2; assay: Binding affinity to PSMA in living human LNCaP cells assessed as cell surface binding at 2 uM in presence of 100% calf serum by NIR fluorescence imaging; assay type: cell-based
Method in brief: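 Exponentially growing LNCaP cells at 75% confluence on glass coverslips, exposed to 2 μM compound in 0.2 mL 100% calf serum for 20 min at room temperature. Washed three times in serum, fixed in 2% paraformaldehyde 10 min, permeabilized with PBS-0.1% Tween-20 and mounted. Phase-contrast and NIR images taken on a four-channel NIR fluorescence microscope at identical exposure and normalization.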
Target sequence in this assay (Q04609 whole entry, looked up): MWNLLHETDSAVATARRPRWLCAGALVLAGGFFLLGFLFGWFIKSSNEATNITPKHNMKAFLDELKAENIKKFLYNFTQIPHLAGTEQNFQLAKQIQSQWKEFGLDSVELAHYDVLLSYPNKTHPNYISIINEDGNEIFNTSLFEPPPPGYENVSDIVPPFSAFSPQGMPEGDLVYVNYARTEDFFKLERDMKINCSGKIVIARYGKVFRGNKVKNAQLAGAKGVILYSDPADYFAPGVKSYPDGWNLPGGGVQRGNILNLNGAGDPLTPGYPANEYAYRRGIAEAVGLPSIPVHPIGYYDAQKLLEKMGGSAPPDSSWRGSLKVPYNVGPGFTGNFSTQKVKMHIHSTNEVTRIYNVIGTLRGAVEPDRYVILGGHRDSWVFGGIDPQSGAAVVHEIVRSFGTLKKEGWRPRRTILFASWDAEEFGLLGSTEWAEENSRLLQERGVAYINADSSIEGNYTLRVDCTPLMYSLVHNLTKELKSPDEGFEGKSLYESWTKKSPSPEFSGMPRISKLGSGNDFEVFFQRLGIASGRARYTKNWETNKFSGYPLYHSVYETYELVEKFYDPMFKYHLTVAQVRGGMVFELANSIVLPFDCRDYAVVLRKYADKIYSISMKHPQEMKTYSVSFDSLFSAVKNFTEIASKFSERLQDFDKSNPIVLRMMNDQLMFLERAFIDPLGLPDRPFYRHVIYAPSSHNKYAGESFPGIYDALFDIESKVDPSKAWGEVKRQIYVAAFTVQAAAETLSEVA

[4] = biological target: T1, Glutamate carboxypeptidase 2; assay: Binding affinity to PSMA in human LNCaP cells assessed as cell surface binding in Tris-buffered saline buffer; assay type: cell-based
Method in brief: (§2)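 Cells washed twice in ice-cold TBS pH 7.4, then held 20 min at 4°C with 0.02 MBq 99mTc-labeled tracer, with or without test compound, in TBS, PBS or 100% calf serum. Washed three times in TBS, gamma-counted, affinity taken from curve fit; mean ± S.D.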

[5] = biological target: T1, Glutamate carboxypeptidase 2; assay: Binding affinity to PSMA in human PC3 cells assessed as cell surface binding in Tris-buffered saline buffer; assay type: cell-based; conditions: for Activity: PC-3; method in brief: as §2
[6] = biological target: T1, Glutamate carboxypeptidase 2; assay: Binding affinity to PSMA in human PC3 cells assessed as cell surface binding in phosphate-buffered saline buffer; assay type: cell-based; method in brief: as §1
[7] = biological target: T1, Glutamate carboxypeptidase 2; assay: Binding affinity to PSMA in human PC3 cells assessed as cell surface binding in presence of 100% calf serum; assay type: cell-based, PC-3; method in brief: as §1
Target sequence in this assay (Q04609 whole entry): as the sequence (Q04609 whole entry, looked up) above

Compound | Activity [2] | Kd [1] [nM] | Kd [4] [nM] | Activity [5] | Activity [4] | other results
CC1(C)C(/C=C/C2=C(Oc3ccc(S(=O)(=O)O)cc3)C(=C/C=C3/N(CCCCS(=O)(=O)O)c4ccc(S(=O)(=O)O)cc4C3(C)C)/CCC2)=[N+](CCCCCC(=O)N[C@@H](CCP(=O)(O)CC(CCC(=O)O)C(=O)O)C(=O)O)c2ccc(S(=O)(=O)[O-])cc21 (stereo partly specified) | inactive |  |  |  |  | Activity [1]: inactive
CC1(C)C(/C=C/C2=C(Oc3ccc(S(=O)(=O)[O-])cc3)C(=C/C=C3/Nc4ccccc4C3(C)C)/CCC2)=[N+](CCCCCC(=O)NC23CC4(CCC(=O)N[C@@H](CCP(=O)(O)CC(CCC(=O)O)C(=O)O)C(=O)O)CC(CCC(=O)N[C@@H](CCP(=O)(O)CC(CCC(=O)O)C(=O)O)C(=O)O)(CC(CCC(=O)N[C@@H](CCP(=O)(O)CC(CCC(=O)O)C(=O)O)C(=O)O)(C4)C2)C3)c2ccccc21 (stereo partly specified) |  | 0.3 | 0.2 |  |  | Kd [2]: 0.3 nM; Activity [3]: 100%
CC1(C)C(/C=C/C2=C(Oc3ccc(S(=O)(=O)[O-])cc3)C(=C/C=C3/N(CCCCS(=O)(=O)O)c4ccccc4C3(C)C)/CCC2)=[N+](CCCCCC(=O)O)c2ccccc21 |  |  |  | inactive | inactive | Activity [3]: 100%
NC12CC3(CCC(=O)O)CC(CCC(=O)O)(C1)CC(CCC(=O)O)(C2)C3 |  |  |  | inactive | inactive | Activity [1]: inactive; Activity ([6]; PC-3): inactive
CC1(C)C(/C=C/C2=C(Oc3ccc(S(=O)(=O)O)cc3)C(=C/C=C3/N(CCCCS(=O)(=O)O)c4ccc(S(=O)(=O)O)cc4C3(C)C)/CCC2)=[N+](CCCCCC(=O)NCCCCCC(=O)NC23CC4(CCC(=O)O)CC(CCC(=O)O)(CC(CCC(=O)O)(C4)C2)C3)c2ccc(S(=O)(=O)[O-])cc21 |  |  |  | inactive | inactive | 
CC1(C)C(/C=C/C2=C(Oc3ccc(S(=O)(=O)O)cc3)C(=C/C=C3/N(CCCCS(=O)(=O)O)c4ccc(S(=O)(=O)[O-])cc4C3(C)C)/CCC2)=[N+](CCCCCC(=O)NCCCCCC(=O)NC23CC4(CCC=O)CC(CCC=O)(CC(CCC(=O)N[C@@H](CCP(=O)(O)CC(CCC(=O)O)C(=O)O)C(=O)O)(C4)C2)C3)c2ccc(S(=O)(=O)O)cc21 (stereo partly specified) |  |  | 5.4 |  |  | 
CC1(C)C(C=CC2=C(Oc3ccc(S(=O)(=O)O)cc3)/C(=C/C=C3/N(CCCCCC(=O)N[C@@H](CCP(=O)(O)CC(CCC(=O)O)C(=O)O)C(=O)O)c4ccc(S(=O)(=O)[O-])cc4C3(C)C)CCC2)=[N+](CCCCS(=O)(=O)O)c2ccc(S(=O)(=O)O)cc21 (stereo partly specified) |  |  | 3.6 |  |  | 
CC1(C)C(/C=C/C2=C(Oc3ccc(S(=O)(=O)O)cc3)C(=C/C=C3/N(CCCCS(=O)(=O)O)c4ccc(S(=O)(=O)O)cc4C3(C)C)/CCC2)=[N+](CCCCCC(=O)NCCCCCC(=O)NC23CC4(CCC(=O)N[C@@H](CCP(=O)(O)CC(CCC(=O)O)C(=O)O)C(=O)O)CC(CCC(=O)N[C@@H](CCP(=O)(O)CC(CCC(=O)O)C(=O)O)C(=O)O)(CC(CCC(=O)N[C@@H](CCP(=O)(O)CC(CCC(=O)O)C(=O)O)C(=O)O)(C4)C2)C3)c2ccc(S(=O)(=O)[O-])cc21 (stereo partly specified) | 0.4 nM | 0.5 | 0.5 |  |  | 
CC1(C)C(/C=C/C2=C(Oc3ccc(S(=O)(=O)[O-])cc3)C(=C/C=C3\N(CCCCS(=O)(=O)O)c4ccccc4C3(C)C)/CCC2)=[N+](CCCCCC(=O)NC23CC4(CCC(=O)O)CC(CCC(=O)O)(CC(CCC(=O)O)(C4)C2)C3)c2ccccc21 |  |  |  | inactive | inactive | 
CC1(C)C(/C=C/C2=C(Oc3ccc(S(=O)(=O)O)cc3)C(=C/C=C3/N(CCCCS(=O)(=O)O)c4ccc(S(=O)(=O)O)cc4C3(C)C)/CCC2)=[N+](CCCCCC(=O)O)c2ccc(S(=O)(=O)[O-])cc21 |  |  |  | inactive | inactive | 
CC(C)(C)OC(=O)NCCCCCC(=O)NC12CC3(CCC(=O)N[C@@H](CCP(=O)(O)CC(CCC(=O)O)C(=O)O)C(=O)O)CC(CCC(=O)N[C@@H](CCP(=O)(O)CC(CCC(=O)O)C(=O)O)C(=O)O)(CC(CCC(=O)N[C@@H](CCP(=O)(O)CC(CCC(=O)O)C(=O)O)C(=O)O)(C3)C1)C2 (stereo partly specified) |  | 0.5 | 0.4 |  |  | Kd [2]: 0.7 nM
CC1(C)C(/C=C/C2=C(Oc3ccc(S(=O)(=O)O)cc3)C(=C/C=C3/N(CCCCS(=O)(=O)O)c4ccc(S(=O)(=O)[O-])cc4C3(C)C)/CCC2)=[N+](CCCCCC(=O)NCCCCCC(=O)NC23CC4(CCC=O)CC(CCC(=O)N[C@@H](CCP(=O)(O)CC(CCC(=O)O)C(=O)O)C(=O)O)(CC(CCC(=O)N[C@@H](CCP(=O)(O)CC(CCC(=O)O)C(=O)O)C(=O)O)(C4)C2)C3)c2ccc(S(=O)(=O)O)cc21 (stereo partly specified) |  | 1.9 | 1.3 |  |  | Kd [2]: 1.7 nM
CC1(C)C(/C=C/C2=C(Oc3ccc(S(=O)(=O)O)cc3)C(=C/C=C3/N(CCCCS(=O)(=O)O)c4ccc(S(=O)(=O)O)cc4C3(C)C)/CCC2)=[N+](CCCCCC(=O)NCCCCCC(=O)NC23CC4(CCC=O)CC(CCC=O)(CC(CCC(=O)N[C@@H](CCP(=O)(O)CC(CCC(=O)O)C(=O)O)C(=O)O)(C4)C2)C3)c2ccc(S(=O)(=O)[O-])cc21 (stereo partly specified) | inactive |  |  |  |  | Activity [1]: inactive
N[C@@H](CCP(=O)(O)CC(CCC(=O)O)C(=O)O)C(=O)O (stereo partly specified) | inactive |  | 10.5 |  |  | Activity [1]: inactive
CC(C)(C)OC(=O)NC12CC3(CCC(=O)N[C@@H](CCP(=O)(O)CC(CCC(=O)O)C(=O)O)C(=O)O)CC(CCC(=O)N[C@@H](CCP(=O)(O)CC(CCC(=O)O)C(=O)O)C(=O)O)(CC(CCC(=O)N[C@@H](CCP(=O)(O)CC(CCC(=O)O)C(=O)O)C(=O)O)(C3)C1)C2 (stereo partly specified) | 0.9 nM | 0.8 | 0.6 |  |  | Kd [5]: 0.2 nM; Kd [6]: 0.3 nM; Kd [7]: 0.6 nM
